Test results: ChEMBL document CHEMBL1142155, “Human beta-defensins kill Candida albicans in an energy-dependent and salt-sensitive manner without causing membrane disruption” (2007)
Calls of active or inactive are those of the source. No cut-off for these calls is given here.

Legend:
[1] = tested on: Candida albicans; assay: Induction of membrane permeabilization in Candida albicans assessed as calcein release at 0.8 uM after 90 min; format: functional
In short: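 Early-stationary yeast washed in 10 mM NaPB, loaded at 10⁷/ml with 5 μM (final) calcein-AM for 2 h at room temperature, then washed four times; 10⁶ cells given 0.8 μM hBD-3 or 32 μM Hst 5. Fluorescence (ex 485/em 530 nm) read every 5 min for 90 min. Percent release = (I_r − I_bkg)/(I_int − I_bkg) × 100, where I_int comes from boiling 10 min. Mean ± SD of three experiments.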

[2] = tested on: Candida albicans; assay: Induction of ATP efflux in Candida albicans CAF4-2 at 1 uM; format: functional, organism-based
In short: (§1)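 10⁴ C. albicans cells given 31 μM Hst 5 or 1 μM hBD-3, with or without 2 h pretreatment in 1 mM NaN₃. Extracellular ATP read by luminometry at 0, 5, 15, 30, 45 and 60 min. Values come from per-experiment ATP standard curves, as pmol ATP per 10⁴ cells.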

[3] = tested on: Candida albicans; assay: Induction of ATP efflux in Candida albicans CAF4-2 at 1 uM in presence of 1 mM sodium azide; format: functional, organism-based; in short: as §1

**Q.** What does the source list for `CC[C@H](C)C(NC(=O)CN)C(=O)N[C@H](C(=O)N[C@@H](CC(N)=O)C(=O)N[C@H](C(=O)N[C@@H](CC(C)C)C(=O)N[C@@H](CCC(N)=O)C(=O)N[C@@H](CCCCN)C(=O)N[C@@H](Cc1ccc(O)cc1)C(=O)N[C@@H](Cc1ccc(O)cc1)C(=O)N[C@@H](CS)C(=O)N[C@@H](CCCNC(=N)N)C(=O)N[C@H](C(=O)N[C@@H](CCCNC(=N)N)C(=O)NCC(=O)NCC(=O)N[C@@H](CCCNC(=N)N)C(=O)N[C@@H](CS)C(=O)N[C@@H](C)C(=O)N[C@H](C(=O)N[C@@H](CC(C)C)C(=O)N[C@@H](CO)C(=O)N[C@@H](CS)C(=O)N[C@@H](CC(C)C)C(=O)N1CCC[C@H]1C(=O)N[C@@H](CCCCN)C(=O)N[C@@H](CCC(=O)O)C(=O)N[C@@H](CCC(=O)O)C(=O)N[C@@H](CCC(N)=O)C(=O)N[C@H](C(=O)NCC(=O)N[C@@H](CCCCN)C(=O)N[C@@H](CS)C(=O)N[C@@H](CO)C(=O)N[C@H](C(=O)N[C@@H](CCCNC(=N)N)C(=O)NCC(=O)N[C@@H](CCCNC(=N)N)C(=O)N[C@@H](CCCCN)C(=O)N[C@@H](CS)C(=O)N[C@@H](CS)C(=O)N[C@@H](CCCNC(=N)N)C(=O)N[C@@H](CCCNC(=N)N)C(=O)N[C@@H](CCCCN)C(=O)N[C@@H](CCCCN)C(=O)O)[C@@H](C)O)[C@@H](C)CC)C(C)C)C(C)C)[C@@H](C)O)[C@@H](C)CC` (stereo partly drawn)?
**A.** Activity [1]: 24.2%; Activity [2]: Active; Activity [3]: inactive
